# ChEMBL document CHEMBL1121929, “[(3-aryl-1,2-benzisoxazol-6-yl)oxy]acetic acids. A new diuretic series” (1982)
# Tested on: Canis familiaris
# Assay: The diuretic activity of compound was measured after oral administration in conscious water loaded dogs at 5 mg/kg after 5h; Micro equiv of Na+/kg
# Type: functional, Canis lupus familiaris, Urine
# How it was run: (§1)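 Male mongrel dogs (20–25 kg) were given 20 mL/kg tap water by gavage about 15 h before drug, with water ad libitum overnight. On the test day they received 4 mL/kg tap water hourly for 7 h, and the bladder was emptied at each interval. Drug was gavaged in the 4 mL/kg water load after the third urine sample, with Tween 80 added when it was poorly soluble. Urinary Na+ was measured by flame photometry as the mean excretory rate (μequiv/kg) per interval per animal. Each dog was its own control, using the hour before dosing.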
row,SMILES,Oral diuretic activity
1,O=C(O)COc1ccc2c(-c3ccccc3F)noc2c1Cl,458.2 u equiv of [Na+] kg-1
2,O=C(O)COc1ccc2c(-c3ccccc3F)noc2c1Br [BROCRINAT],503.3 u equiv of [Na+] kg-1
3,NS(=O)(=O)c1cc(C(=O)O)c(NCc2ccco2)cc1Cl [FUROSEMIDE],144.1 u equiv of [Na+] kg-1
4,O=C(O)COc1ccc2c(-c3c(F)cccc3F)noc2c1Cl,397 u equiv of [Na+] kg-1
5,O=C(O)COc1ccc(C(=O)c2cccs2)c(Cl)c1Cl [TICRYNAFEN],36.5 u equiv of [Na+] kg-1

# Tested on: Canis familiaris
# Assay: The diuretic activity of compound was measured after oral administration in conscious water loaded dogs at 5 mg/kg after 3 hr; Micro equiv of Na+/kg
# Type: functional, Canis lupus familiaris, Urine
# How it was run: as §1
row,SMILES,Oral diuretic activity
1,O=C(O)COc1ccc2c(-c3ccccc3F)noc2c1Cl,727 u equiv of [Na+] kg-1
2,O=C(O)COc1ccc2c(-c3ccccc3F)noc2c1Br [BROCRINAT],1182.6 u equiv of [Na+] kg-1
3,NS(=O)(=O)c1cc(C(=O)O)c(NCc2ccco2)cc1Cl [FUROSEMIDE],763.6 u equiv of [Na+] kg-1
4,O=C(O)COc1ccc2c(-c3c(F)cccc3F)noc2c1Cl,257.2 u equiv of [Na+] kg-1

# Tested on: Mus musculus
# Assay: The diuretic activity of compound was measured after oral administration in saline loaded mice at 64 mg/kg after 5h.
# Type: functional, Urine
# How it was run: (§2)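 Mice were dosed orally with drug in 1% saline at 10 mL/kg, at 4 or 64 mg/kg, alongside a vehicle control. There were 10 mice per group, housed 5 per metabolic cage. Pooled urine was analysed for sodium by flame photometry and expressed as mean mequiv/kg/5 h.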
row,SMILES,Oral diuretic activity
1,C=C(CC)C(=O)c1ccc(OCC(=O)O)c(Cl)c1Cl [ETHACRYNIC ACID],4.14 m equiv [Na+] 5hr-1kg-1
2,O=C(O)COc1ccc2c(-c3cccc[n+]3[O-])noc2c1Cl,1 m equiv [Na+] 5hr-1kg-1

# Tested on: Canis familiaris
# Assay: The diuretic activity of compound was measured after oral administration in conscious water loaded dogs at 5 mg/kg after 7h; Micro equiv of Na+/kg
# Type: functional, Canis lupus familiaris, Urine
# How it was run: as §1
row,SMILES,Oral diuretic activity
1,O=C(O)COc1ccc2c(-c3ccccc3F)noc2c1Cl,146.2 u equiv of [Na+] kg-1
2,O=C(O)COc1ccc2c(-c3c(F)cccc3F)noc2c1Cl,190 u equiv of [Na+] kg-1
3,O=C(O)COc1ccc(C(=O)c2cccs2)c(Cl)c1Cl [TICRYNAFEN],21.2 u equiv of [Na+] kg-1

# Tested on: Canis familiaris
# Assay: Diuretic activity was measured after oral administration in conscious water loaded dogs at 5 mg/kg after 1 hr
# Type: functional, Canis lupus familiaris, Urine
# How it was run: as §1
row,SMILES,Oral diuretic activity
1,NS(=O)(=O)c1cc(C(=O)O)c(NCc2ccco2)cc1Cl [FUROSEMIDE],1311.5 u equiv of [Na+] kg-1 hr-1

# Tested on: Canis familiaris
# Assay: Diuretic activity was measured after oral administration in conscious water loaded dogs at 20 mg/kg after 1 hr
# Type: functional, Canis lupus familiaris, Urine
# How it was run: as §1
row,SMILES,Oral diuretic activity
1,O=C(O)COc1ccc2c(-c3ccccc3F)noc2c1Cl,1267.5 u equiv of [Na+] kg-1 hr-1
2,O=C(O)COc1cc(Cl)c2c(-c3ccccc3F)noc2c1,82.1 u equiv of [Na+] kg-1 hr-1
3,Cc1ccccc1-c1noc2c(Cl)c(OCC(=O)O)ccc12,66.9 u equiv of [Na+] kg-1 hr-1
4,O=C(O)COc1cc2onc(-c3ccccc3F)c2cc1Cl,49.8 u equiv of [Na+] kg-1 hr-1
5,O=C(O)COc1ccc2c(-c3ccccc3F)noc2c1Br [BROCRINAT],1970.7 u equiv of [Na+] kg-1 hr-1
6,C=C(CC)C(=O)c1ccc(OCC(=O)O)c(Cl)c1Cl [ETHACRYNIC ACID],703 µequiv [Na+] kg-1 hr-1
7,O=C(O)COc1ccc2c(-c3cccc[n+]3[O-])noc2c1Cl,116.6 u equiv of [Na+] kg-1 hr-1
8,O=C(O)COc1ccc2c(-c3c(F)cccc3F)noc2c1Cl,1081.4 u equiv of [Na+] kg-1 hr-1
9,O=C(O)COc1ccc(C(=O)c2cccs2)c(Cl)c1Cl [TICRYNAFEN],302.3 u equiv of [Na+] kg-1 hr-1

# Tested on: Canis familiaris
# Assay: The diuretic activity of compound was measured after oral administration in conscious water loaded dogs at 5 mg/kg after 1 hr; Micro equiv of Na+/kg
# Type: functional, Canis lupus familiaris, Urine
# How it was run: as §1
row,SMILES,Oral diuretic activity
1,O=C(O)COc1ccc2c(-c3ccccc3F)noc2c1Cl,48.6 u equiv of [Na+] kg-1
2,O=C(O)COc1ccc2c(-c3ccccc3F)noc2c1Br [BROCRINAT],106.8 u equiv of [Na+] kg-1
3,NS(=O)(=O)c1cc(C(=O)O)c(NCc2ccco2)cc1Cl [FUROSEMIDE],1207 u equiv of [Na+] kg-1
4,O=C(O)COc1ccc2c(-c3c(F)cccc3F)noc2c1Cl,108.4 u equiv of [Na+] kg-1
5,O=C(O)COc1ccc(C(=O)c2cccs2)c(Cl)c1Cl [TICRYNAFEN],127.5 u equiv of [Na+] kg-1

# Tested on: Mus musculus
# Assay: The diuretic activity was measured after oral administration in saline loaded mice at 64 mg/kg after 5 hr
# Type: functional, Urine
# How it was run: as §2
row,SMILES,Oral diuretic activity
1,O=C(O)COc1ccc2c(-c3ccccc3F)noc2c1Cl,10 m equiv [Na+] 5hr-1kg-1
2,O=C(O)COc1cc(Cl)c2c(-c3ccccc3F)noc2c1,1.16 m equiv [Na+] 5hr-1kg-1
3,Cc1ccccc1-c1noc2c(Cl)c(OCC(=O)O)ccc12,1.76 m equiv [Na+] 5hr-1kg-1
4,O=C(O)COc1cc2onc(-c3ccccc3F)c2cc1Cl,0.2 m equiv [Na+] 5hr-1kg-1
5,O=C(O)COc1ccc2c(-c3ccccc3F)noc2c1Br [BROCRINAT],11.53 m equiv [Na+] 5hr-1kg-1
6,NS(=O)(=O)c1cc(C(=O)O)c(NCc2ccco2)cc1Cl [FUROSEMIDE],7.96 m equiv [Na+] 5hr-1kg-1
7,O=C(O)COc1ccc2c(-c3c(F)cccc3F)noc2c1Cl,10.4 m equiv [Na+] 5hr-1kg-1
8,O=C(O)COc1ccc(C(=O)c2cccs2)c(Cl)c1Cl [TICRYNAFEN],3.31 m equiv [Na+] 5hr-1kg-1

# Tested on: Mus musculus
# Assay: The diuretic activity of compound was measured after oral administration in saline loaded mice at 4 mg/kg after 5h.
# Type: functional, Urine
# How it was run: as §2
row,SMILES,Oral diuretic activity
1,C=C(CC)C(=O)c1ccc(OCC(=O)O)c(Cl)c1Cl [ETHACRYNIC ACID],1.09 m equiv [Na+] 5hr-1kg-1
2,O=C(O)COc1ccc2c(-c3cccc[n+]3[O-])noc2c1Cl,0.5 m equiv [Na+] 5hr-1kg-1

# Tested on: Canis familiaris
# Assay: The diuretic activity of compound was measured after oral administration in conscious water loaded dogs at 5 mg/kg after 6 h; Micro equiv of Na+/kg
# Type: functional, Canis lupus familiaris, Urine
# How it was run: as §1
row,SMILES,Oral diuretic activity
1,O=C(O)COc1ccc2c(-c3ccccc3F)noc2c1Cl,241.7 u equiv of [Na+] kg-1
2,NS(=O)(=O)c1cc(C(=O)O)c(NCc2ccco2)cc1Cl [FUROSEMIDE],40.4 u equiv of [Na+] kg-1
3,O=C(O)COc1ccc2c(-c3c(F)cccc3F)noc2c1Cl,342.6 u equiv of [Na+] kg-1

# Tested on: Mus musculus
# Assay: The diuretic activity was measured after oral administration in saline loaded mice at 4 mg/kg after 5 hr
# Type: functional, Urine
# How it was run: as §2
row,SMILES,Oral diuretic activity
1,O=C(O)COc1ccc2c(-c3ccccc3F)noc2c1Cl,3.5 m equiv [Na+] 5hr-1kg-1
2,O=C(O)COc1cc(Cl)c2c(-c3ccccc3F)noc2c1,1.59 m equiv [Na+] 5hr-1kg-1
3,Cc1ccccc1-c1noc2c(Cl)c(OCC(=O)O)ccc12,0.02 m equiv [Na+] 5hr-1kg-1
4,O=C(O)COc1cc2onc(-c3ccccc3F)c2cc1Cl,0.6 m equiv [Na+] 5hr-1kg-1
5,O=C(O)COc1ccc2c(-c3ccccc3F)noc2c1Br [BROCRINAT],1.02 m equiv [Na+] 5hr-1kg-1
6,NS(=O)(=O)c1cc(C(=O)O)c(NCc2ccco2)cc1Cl [FUROSEMIDE],1.93 m equiv [Na+] 5hr-1kg-1
7,O=C(O)COc1ccc2c(-c3c(F)cccc3F)noc2c1Cl,5.3 m equiv [Na+] 5hr-1kg-1
8,O=C(O)COc1ccc(C(=O)c2cccs2)c(Cl)c1Cl [TICRYNAFEN],1.11 m equiv [Na+] 5hr-1kg-1

# Tested on: Canis familiaris
# Assay: The diuretic activity of compound was measured after oral administration in conscious water loaded dogs at 5 mg/kg after 2 hr; Micro equiv of Na+/kg
# Type: functional, Canis lupus familiaris, Urine
# How it was run: as §1
row,SMILES,Oral diuretic activity
1,O=C(O)COc1ccc2c(-c3ccccc3F)noc2c1Cl,499.4 u equiv of [Na+] kg-1
2,O=C(O)COc1ccc2c(-c3ccccc3F)noc2c1Br [BROCRINAT],1083 u equiv of [Na+] kg-1
3,NS(=O)(=O)c1cc(C(=O)O)c(NCc2ccco2)cc1Cl [FUROSEMIDE],1311.5 u equiv of [Na+] kg-1
4,O=C(O)COc1ccc2c(-c3c(F)cccc3F)noc2c1Cl,98.9 u equiv of [Na+] kg-1

# Tested on: Canis familiaris
# Assay: The diuretic activity of compound was measured after oral administration in conscious water loaded dogs at 5 mg/kg after 4 hr; Micro equiv of Na+/kg
# Type: functional, Canis lupus familiaris, Urine
# How it was run: as §1
row,SMILES,Oral diuretic activity
1,O=C(O)COc1ccc2c(-c3ccccc3F)noc2c1Cl,503.7 u equiv of [Na+] kg-1
2,O=C(O)COc1ccc2c(-c3ccccc3F)noc2c1Br [BROCRINAT],869 u equiv of [Na+] kg-1
3,NS(=O)(=O)c1cc(C(=O)O)c(NCc2ccco2)cc1Cl [FUROSEMIDE],333.9 u equiv of [Na+] kg-1
4,O=C(O)COc1ccc2c(-c3c(F)cccc3F)noc2c1Cl,431.8 u equiv of [Na+] kg-1
5,O=C(O)COc1ccc(C(=O)c2cccs2)c(Cl)c1Cl [TICRYNAFEN],77.4 u equiv of [Na+] kg-1
